# Screening data as filed in PubChem BioAssay.
# Shown are actives, neighbours in structure and some others; about 2.2% of the full set was active somewhere.
# CXCR6 block: CXCR6 receptor inhibitors, primary screen, cell-based, beta-arrestin, luminescence, CHO-K1 PathHunter, 1536-well; inhibition, % at 20 µM; 360,000 compounds, 0.36% hits; in the data active = inhibition above about 34%, passing the limit was not always enough;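 also: antagonist mode with CXCL16 agonist at 10 nM final; 0% = 10 nM CXCL16 with DMSO and 100% = unstimulated wells without agonist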
# Target sequence (O00574 whole entry, looked up): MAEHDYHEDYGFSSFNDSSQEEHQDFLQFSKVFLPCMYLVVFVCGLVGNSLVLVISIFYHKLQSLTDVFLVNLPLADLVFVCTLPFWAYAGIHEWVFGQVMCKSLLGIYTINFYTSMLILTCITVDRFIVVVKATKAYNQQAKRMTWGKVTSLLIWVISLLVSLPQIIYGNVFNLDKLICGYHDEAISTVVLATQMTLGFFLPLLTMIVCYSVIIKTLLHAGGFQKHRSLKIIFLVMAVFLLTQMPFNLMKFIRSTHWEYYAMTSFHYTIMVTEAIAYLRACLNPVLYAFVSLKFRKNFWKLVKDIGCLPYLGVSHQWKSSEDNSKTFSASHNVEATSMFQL
# APJ ag: agonists of human apelin receptor APJ, primary screen, CHO-K1 cells, PathHunter beta-arrestin, luminescence | 330,000 compounds, 0.11% hits | 0% DMSO wells, 100% apelin | P35414 | activation, % at 20 µM;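 active = activation more than six SD over the plate average, tested at 20 µM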;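 also: 0% = DMSO alone and 100% = apelin-13 at 10 nM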
# Target sequence (P35414 whole entry, looked up): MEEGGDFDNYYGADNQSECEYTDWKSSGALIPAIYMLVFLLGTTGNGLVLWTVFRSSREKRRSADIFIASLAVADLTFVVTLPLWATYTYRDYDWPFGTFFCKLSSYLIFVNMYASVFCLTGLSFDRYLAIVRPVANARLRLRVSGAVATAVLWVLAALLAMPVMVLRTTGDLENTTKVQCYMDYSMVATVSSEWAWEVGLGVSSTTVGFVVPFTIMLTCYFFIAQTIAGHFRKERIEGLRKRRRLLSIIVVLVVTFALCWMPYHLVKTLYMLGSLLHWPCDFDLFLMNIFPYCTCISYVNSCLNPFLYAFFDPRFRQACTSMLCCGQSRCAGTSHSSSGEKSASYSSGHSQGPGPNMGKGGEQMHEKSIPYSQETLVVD
#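 Test system – PathHunter CHO-K1 APJ (AGTRL-1) beta-arrestin reporter cells · Input – 1000 cells/well · Compound – single test compound dose, 20 µM final, 1% DMSO · Times – compound stimulation 90 min at 25 °C, detection 60 min · Technique – beta-gal luminescence · Read-out basis – APJ–arrestin association signal · Control set – negative DMSO alone, positive Apelin-13 at 10 nM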
# HTR2A ag: mouse Htr2a agonists via beta-arrestin recruitment, primary screen, cell-based, luminescence. 5-hydroxytryptamine receptor 2A (Mus musculus), P35363. CHO-K1 mHTR2A beta-arrestin complementation; percent of 30 µM serotonin response. activation, % at 7.6 µM. 360,000 compounds, 0.66% hits. AID 624169, 2012;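 active = activation above a run cutoff, the mean activation of all tested compounds plus 3 SD, cut at about 14% in these data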;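 also: 0% = plate median of compound wells and 100% = 30 µM serotonin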
# APJ antag: antagonists of human apelin receptor APJ, primary screen, CHO-K1 cells, beta-arrestin complementation, luminescence; P35414; inhibition, % at 20 µM; 330,000 compounds, 0.32% hits;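 active = inhibition above about 40% at 20 µM, limit read from the data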;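 also: cells challenged with 10 nM apelin-13 agonist together with compound; plate controls were apelin-13 plus DMSO wells for no effect and DMSO wells lacking apelin-13 for full effect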
# CCR6 antagonist: CCR6 receptor antagonists, primary screen, cell-based, CHO-K1, luminescence, beta-arrestin, uHTS; inhibition, % at 20 µM; 340,000 compounds, 0.49% hits; C-C chemokine receptor type 6 (Homo sapiens), P51684; CHO-K1 CCR6 PathHunter beta-arrestin, CCL20-stimulated;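 active = compounds whose inhibition of the agonist-driven luminescence signal at 20 µM reaches about 50%, limit read from the data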;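 also: cells stimulated with CCL20 at 14 nM final; plate controls were DMSO with CCL20 for no effect and DMSO without agonist for full effect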
# EBI2 antag: EBI2 receptor antagonists, beta-arrestin recruitment, primary screen, cell-based, luminescence, 7a,25-OHC stimulation, uHTS | 7a,25-OHC stimulated | inhibition, % at 5 µM | 360,000 compounds, 0.81% hits | AID 651636, 2012; in the data active = inhibition above about 38%;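 also: enzyme fragment complementation signal reports receptor beta-arrestin coupling in cells; 0% = agonist plus DMSO wells and 100% = wells without agonist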
# * hit, by the source's call; · = not tested or not shown; ! = not active in a repeat.
SMILES,CXCR6 block,APJ ag,HTR2A ag,APJ antag,CCR6 antagonist,EBI2 antag
CCOc1cc(S(=O)(=O)N2CC=C(c3ccc(F)cc3)CC2)c(OCC)cc1-n1cnnn1,9.8,-8.0,2.5,5.2,8.3,5.8
COc1ccc(Cn2c(/C=C/c3ccccc3)nc3ccccc32)cc1,31.1,-2.0,-8.5,8.7,18.2,42.2*
Cc1cccc2c1-c1sc(C(=O)N3CCc4ccccc4C3)cc1CO2,-2.5,-2.3,0.7,2.3,9.1,10.8
Cc1cccc(OCCC(=O)NNC(=O)Cn2nc(C)cc2C)c1,0.9,-0.3,0.9,-12.7,11.6,0.0
CCSC1(SCC)N=C(N)C2(C#N)C(c3ccc(F)cc3)C12C#N (centres undefined),66.6*,-3.7,-3.0,17.3,37.0,-15.2
CC1CC(C)CN(C(CCc2ccccc2)C(=O)NC2CCCCC2)C1 (centres undefined),2.9,·,3.6,·,·,4.1
CCn1c(O)c(N=NC(=S)NCC2CCCO2)c2ccccc21 (centres undefined),46.7*,-5.7,-4.2,26.5,66.1*,3.3
O=C(NNC(=O)c1cccs1)c1cccnc1,0.4,1.3,2.0,9.6,2.9,-11.7
O=[N+]([O-])c1cc(Cl)cc(/C=N/NC(=S)Nc2ccc(S(=O)(=O)N3CCOCC3)cc2)c1O,34.8,-6.8,-5.9,32.9,59.9*,10.4
c1ccc(CN2CCC3CC2c2c3cccc2N2CCOCC2)cc1 (centres undefined),-0.8,·,0.9,·,·,-6.7
Cc1cc(C)n2c(NCc3ccccc3)c(-c3cc4ccccc4o3)nc2n1,2.9,·,0.7,·,·,4.0
CCOc1cc(CNC(C)(C)CO)cc(Br)c1OCc1ccc(Cl)cc1Cl,-6.5,-6.8,2.7,-20.3,50.1*,-21.3
CC(=O)Nc1cc(-c2ccccc2CN(C)C)cn2c(-c3ccc(C(C)=O)cc3)cnc12,-4.5,·,5.1,·,·,7.4
CNC[C@H]1OCc2ccccc2-c2ccccc2C(=O)N([C@@H](C)CO)C[C@H]1C,4.9,·,2.6,·,·,-3.4
O=C1C(Cl)=C(Nc2ccccc2)C(=O)c2ccccc21,35.7,·,-2.2,·,53.1*,25.4
Nc1ccc(C(=O)N/N=C\c2cc(N=Nc3cccc4ccccc34)ccc2O)cc1,28.2,-4.7,-1.2,31.4,58.9*,10.2
CN(C)c1ccc(/C=C/c2ccc3c4ccccc4ccc3[n+]2-c2ccccc2)cc1,62.3*,·,-2.5,·,83.2*,45.5*
C#CCOCCOCCOCCNc1nc(N2CCN(C(=O)CCCCCCCCCCNC(=O)[C@H]([C@@H](C)CC)n3cc(CCCCN=C(N)N)nn3)CC2)nc(N2CCN(C(=O)CCCCCCCCCCNC(=O)[C@H](CCCCN)n3cc(C[C@@H](C)CC)nn3)CC2)n1,·,58.5*,·,31.1,·,·
CCCCN1C(=O)C(=Nc2cccc3cnccc23)c2ccccc21,23.2,-6.2,1.7,5.2,56.5*,21.1
COc1ccc(Cl)cc1Cn1c(C)c(C(=O)NCc2ccc(F)cc2)sc1=O,6.0,·,-2.6,·,·,13.7
O=C(COc1cccnc1[N+](=O)[O-])Nc1cccc(Br)c1,0.7,-1.6,-1.9,8.7,10.5,-5.1
COc1ccccc1NS(=O)(=O)c1ccc2ccccc2c1,-5.1,-1.9,2.3,1.6,11.6,-3.4
O=C1N[C@H](Cc2ccccc2)COC(=O)[C@H](Cc2ccc(F)cc2)CC/C=C/C[C@H]1CC(=O)N(CCO)Cc1ccccc1,40.6*,-4.2,-4.3,14.0,30.5,-9.0
COc1cc(/C=C2/C(=O)ON=C2c2ccccc2)ccc1O,33.1,-3.9,0.9,24.6,55.1*,-5.3
CC(C)CN(C(=O)C1=COCCO1)c1c(N)n(Cc2ccccc2)c(=O)[nH]c1=O,0.2,·,1.1,·,·,-6.3
SMILES,CXCR6 block,APJ ag,HTR2A ag,APJ antag,CCR6 antagonist,EBI2 antag
COc1ccc(OC)c(CN2CCN(C(=O)c3cc(S(=O)(=O)N4CCOCC4)ccc3C)CC2)c1,·,·,·,·,5.6,·
N#C/C(=C\c1ccc(O)cc1)c1nc2ccccc2o1,23.4,-5.2,-11.2,45.1*,40.0,2.0
CCC(=O)N[C@@H]1C=C[C@@H](CC(=O)NCc2ccccc2F)O[C@@H]1CO,·,·,7.2,·,·,1.6
COC(=O)N/N=C/c1cc(N=Nc2ccccc2Cl)ccc1O,32.1,-5.5,-6.2,11.1,58.0*,1.0
CC(=O)O[C@@H](Cc1ccc(O)cc1)C(=O)CC(C)C,-0.5,·,-0.5,·,·,2.4
Cc1ccc(-c2c3c(nc4sc(C(N)=O)c(N)c24)CCC3)cc1,-0.7,-6.5,3.4,8.3,3.7,-6.0
CC(C)c1ccc(C(=O)N2CCCC(c3cc(C(=O)Nc4ccc5c(c4)OCO5)no3)C2)cc1 (centres undefined),-0.2,·,-3.0,·,·,8.2
CCN1CCc2nc(N)sc2C1,0.4,1.0,6.7,0.3,7.1,-0.2
COCCN(C(=S)Nc1ccc(C)cc1)C(C)c1ccco1 (centres undefined),9.0,-1.5,0.4,-3.2,14.8,-3.9
Cc1cc(C(=O)N/N=C/c2cc(N=Nc3ccccc3)ccc2O)n[nH]1,16.0,·,-1.8,·,60.8*,8.9
CC(C)(O)C#Cc1ccc(N2C(c3ccsc3)=Cc3ccc(F)cc3C2c2c[nH]c3ccccc23)cc1 (centres undefined),-21.2,·,3.8,·,·,-5.7
CC1(c2nnnn2Cc2ccccc2)CCC(=O)N1CCOc1ccccc1 (centres undefined),0.3,·,-5.8,·,·,-6.7
C[C@H](NC(=O)C1CCN(C(=O)[C@@H]2CCCN2C(=O)OC(C)(C)C)CC1)C(=O)NCc1ccc(F)cc1,-11.8,·,3.6,·,·,-2.9
CC(=O)c1ccc(NC(=O)c2ccc3nc(-c4ccco4)c(-c4ccco4)nc3c2)cc1,46.4*,6.1,-0.3,-6.7,32.9,-6.6
C#CCOCCOCCOCCNc1nc(N2CCN(C(=O)CCCCCCCCCCNC(=O)[C@H](CCCCN)n3cc(CCO)nn3)CC2)nc(N2CCN(C(=O)CCCCCCCCCCNC(=O)[C@H](CCCN=C(N)N)n3cc(C[C@@H](C)CC)nn3)CC2)n1,26.0,-1.5,-10.2,25.6,-28.8,-3.0
O=C1NC[C@H](CCCCN2C[C@H](Cc3ccc(O)cc3)N(CCc3ccccc3)C(=O)C2=O)N(CCC2CCCCC2)C1=O,-9.0,·,3.4,·,·,-9.0
O=[N+]([O-])c1ccc(O)c(N=Cc2sc3ccccc3c2O)c1,20.0,·,-2.2,·,53.5*,35.2
CCOc1ccc(NC(=O)CN(C)S(=O)(=O)c2cccs2)cc1,49.0*,1.9,3.5,-8.6,9.4,-2.6
C/C(N=Nc1nc2ccccc2s1)=N\Nc1ccccc1O,49.6*,-10.5,-6.4,36.0,65.3*,18.0
O=C1c2sc3nc4ccccc4n3c2C(=O)N1c1ccccc1Cl,38.4*,-4.6,-3.9,-2.3,47.4,9.1
C/C(=N\NC(=O)C1CCCN(S(=O)(=O)c2ccccc2)C1)c1ccccn1 (centres undefined),40.5*,-7.2,-4.1,34.6,·,2.2
Cc1cc(C(=O)N/N=C/c2cc([N+](=O)[O-])ccc2O)c2ccccc2n1,-1.9,-2.1,-7.4,-14.6,3.5,49.3*
